Assay outcomes from PubChem.
E-selectin induc = E-selectin induction in HUVECs, primary screen, imaging, HUVEC, immunofluorescence imaging, single point | P16581 | normalized: neutral wells 0, TNF-alpha wells 100 | activation, % at 7.58 µM | 0.37% of 260,000 active | AID 686992, 2013;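 active means mean E-selectin-positive cell signal at least 10% of the positive control, reached in at least 60% of replicates, without over 20% cell loss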
Target sequence (P16581 whole entry, looked up): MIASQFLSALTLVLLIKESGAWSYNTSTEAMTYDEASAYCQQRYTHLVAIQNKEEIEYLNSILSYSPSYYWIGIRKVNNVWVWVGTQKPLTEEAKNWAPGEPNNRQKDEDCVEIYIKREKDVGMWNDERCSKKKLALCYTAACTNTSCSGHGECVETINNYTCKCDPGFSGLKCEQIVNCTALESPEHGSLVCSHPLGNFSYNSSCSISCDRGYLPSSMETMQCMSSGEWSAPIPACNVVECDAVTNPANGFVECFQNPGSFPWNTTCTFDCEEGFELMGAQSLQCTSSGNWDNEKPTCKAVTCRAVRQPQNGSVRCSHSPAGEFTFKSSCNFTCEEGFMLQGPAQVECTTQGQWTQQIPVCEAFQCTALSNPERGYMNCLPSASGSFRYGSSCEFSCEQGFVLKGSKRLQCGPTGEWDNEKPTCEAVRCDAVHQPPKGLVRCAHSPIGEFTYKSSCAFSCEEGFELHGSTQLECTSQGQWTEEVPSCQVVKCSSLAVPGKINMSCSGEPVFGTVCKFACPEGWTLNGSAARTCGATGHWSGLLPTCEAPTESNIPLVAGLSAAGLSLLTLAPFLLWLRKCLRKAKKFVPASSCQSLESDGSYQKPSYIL
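Material: HUVEC primary endothelial cells; Amount: 3,000 cells per well; Dosing: single concentration; Medium: EGM-2 growth medium on 0.1% gelatin-coated wells; Read-out basis: percent E-selectin-positive cells; Signal: immunofluorescence imaging; Control set: TNF-alpha, DMSO.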
Ecoli rRNA inh = reduced GFP signal of wild-type E. coli, primary screen, bacterial rRNA inhibitor project, GFP/RFP fluorescence, OD600, single point | 1.6% of 350,000 active | E. coli WT GFP vs humanized-ribosome RFP mutants, 24 h; active compounds read low; DMSO median 0, no signal -100 | AID 720706, 2013 | GFP signal change (wild-type ribosome), % (concentration not given with the values);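 active means significant combined selectivity score with lowered wild-type GFP, culture density cut under 30%, mutant RFP and density less affected; inactive means any of these conditions unmet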
LGR2 inh = inhibitors of bursicon-induced LGR2 CRE-luciferase signal, primary screen, cell-based, HEK293, CRE-luciferase reporter, bursicon stimulation; Drosophila bursicon receptor LGR2 (rickets); bursicon-stimulated, 4 h; inhibition, % at 9.99 µM; 0.35% of 380,000 active;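 active means drop in luminescence signal, shown as inhibition above about 50% in the replicate tests, limit read from the data, passing the limit was not always enough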;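 further: agonist challenge used bursicon conditioned medium at about half maximal strength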
EWS-Fli block = EWS/Fli-driven NR0B1 reporter inhibitors, primary screen, A673 cells, NR0B1 luciferase, luminescence, MLPCN library; viability-normalised; inhibition, % at 12.6 µM; 0.67% of 350,000 active; AID 651661, 2012;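 active means mean inhibition of at least 50% after viability correction, with every replicate also passing that limit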;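 further: firefly luciferase signal divided by Alamar Blue viability fluorescence both relative to DMSO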
Numbers stand for hits; i = inactive; nt = no result given; ! = not confirmed by another sample. Hits are enriched below; roughly 2.4% of the tested compounds scored in any of these assays.

SMILES	E-selectin induc	Ecoli rRNA inh	LGR2 inh	EWS-Fli block
CCOc1ccc(Oc2ccc(NC(=O)[C@@H](NC(N)=O)[C@@H](C)CC)cc2)cc1	i	i	i	i
CN1CCN(c2nc(-c3ccc(C(C)(C)C)cc3)nc3ccccc23)CC1	i	i	i	i
OC[C@@H]1[C@H](c2ccc(/C=C/c3ccccc3)cc2)[C@H]2CN(CCC(F)(F)F)CCCCN12	nt	nt	nt	i
COc1ccc2c3c([nH]c2c1)[C@H](CO)N(C(=O)NC(C)C)CC31CN(C(=O)c2ccccn2)C1	nt	i	nt	nt
C[C@@H]1CN([C@@H](C)CO)C(=O)Cc2cc(NC(=O)c3ccncc3)ccc2O[C@@H]1CN(C)C(=O)Nc1ccc(C(F)(F)F)cc1	73.8	i	i	i
C=CC[C@]1(C(=O)OC)COC(c2ccc(OCCCO)cc2)=N1	nt	nt	nt	i
COc1ccc2nc(N3C(=O)C(O)=C(C(=O)c4ccco4)C3c3ccccc3OC)sc2c1 (stereo not given)	i	-31.8	i	nt
CC(C)NC(=O)Nc1ccc2c(c1)CC(=O)N([C@H](C)CO)C[C@@H](C)[C@@H](CN(C)S(=O)(=O)c1ccc(Cl)cc1)O2	nt	i	i	i
O=C(Cc1coc2cc(O)ccc12)N1CCN(S(=O)(=O)c2ccc(Br)cc2)CC1	nt	-20	i	i
COc1ccc(CONc2ncnc3nonc23)cc1[N+](=O)[O-]	nt	-25	i	i
CCN(Cc1ccccc1)S(=O)(=O)c1cc(C(=O)NC2CCCCCC2)ccc1OC	nt	i	i	i
COc1ccc(C)cc1NC(=O)c1ccc(CN2CCc3ccccc3C2)cc1	i	-24	i	i
CCOC(=O)Cc1csc(NC(=O)COc2ccc(C)cc2)n1	nt	i	i	i
Clc1ccc(CN2CCc3c([nH]c4ccccc34)C2)cc1Cl	i	i	i	57
COc1ccc2c3c([nH]c2c1)[C@H](CO)N(Cc1nccs1)CC31CN(C(=O)C2CCCC2)C1	i	i	i	i
Cn1nc(C(F)(F)F)c(-c2ccc(Br)cc2)c1NC(=O)c1cccnc1	i	-44.3	i	i
COc1ccc(/C=N/Nc2cc(C)nc3ccccc23)cc1	i	i	i	i
CCOc1ccccc1NC(=S)NNS(=O)(=O)c1c(C)cc(C)cc1C	i	-16	i	i
CC(=O)N1[C@@H]2Cn3c(ccc(-c4ccccc4)c3=O)[C@H]1[C@@H](C(=O)NCCCN1CCOCC1)[C@@H]2CO	i	i	i	i
COc1ccc2nc(SCC(=O)Nc3ccccc3OC)[nH]c2c1	i	-24	i	i
COc1ccc(NCC(O)Cn2c(C)c(C)c3ccccc32)cc1 (stereo not given)	i	-40	i	i
CCOC(=O)c1ccc(NC(=S)NCCc2ccc(OC)c(OC)c2)cc1	i	-28	i	i
Cc1ccc(S(=O)(=O)Nc2ccc3c(c2)C(=O)N([C@@H](C)CO)C[C@H](C)[C@@H](CN(C)C(=O)CCC(F)(F)F)OCCCC[C@H](C)O3)cc1	nt	i	i	i
N#C/C(=N\Nc1ccc(Br)cc1)C(=N)N1CCOCC1	nt	-26	i	i
Cc1ccc(S(=O)(=O)N(C)C[C@H]2Oc3cc(C#Cc4ccncc4)ccc3S(=O)(=O)N([C@@H](C)CO)C[C@@H]2C)cc1	i	i	i	i
SMILES	E-selectin induc	Ecoli rRNA inh	LGR2 inh	EWS-Fli block
COC(=O)c1sc(N2C(=O)C(=O)/C(=C(/O)c3ccccc3)C2c2ccco2)nc1C (stereo not given)	nt	-34	i	i
C[C@@H]1CCCCO[C@H](CN(C)C(=O)Nc2cccc3ccccc23)[C@H](C)CN([C@@H](C)CO)C(=O)c2cc(NC(=O)c3ccccc3)ccc2O1	nt	i	i	i
COc1ccc(S(=O)(=O)Nc2ccc3c(c2)C(=O)N([C@@H](C)CO)C[C@@H](C)[C@H](CN(C)Cc2ccc(Cl)c(Cl)c2)O3)cc1	i	i	i	i
C[C@H]1CN([C@@H](C)CO)S(=O)(=O)c2ccc(C#CC3(O)CCCC3)cc2O[C@@H]1CN(C)C(=O)Cc1ccccc1	i	i	i	i
Cc1ccc(CNS(=O)(=O)c2ccc3c(c2)C(C)(C)C(=O)N3C)cc1	i	i	i	i
COc1ccccc1C#Cc1cnc2c(c1)C(=O)N([C@@H](C)CO)C[C@H](C)[C@H](CN(C)C(C)=O)O2	i	i	i	i
COc1cc(CC(=O)OCn2nnc3ccccc3c2=O)cc(OC)c1OC	nt	i	i	i
CC1Cc2ccccc2N1c1ncnc(N)c1[N+](=O)[O-] (stereo not given)	nt	i	64	i
Cc1ccc(C2C(C#N)=C(N)Oc3cc(N)ccc32)cc1 (stereo not given)	i	i	i	i
COc1ccc(S(=O)(=O)N(C)C[C@H]2Oc3ccc(NC(=O)CCCN(C)C)cc3C(=O)N([C@@H](C)CO)C[C@H]2C)cc1	97.0	i	i	i
COc1ccccc1/C=C(/C(=O)OCC(=O)Nc1ccccc1C)c1ccccc1	nt	-21.6	i	i
CS(=O)(=O)N1CC2(C1)[C@@H](c1ccccc1)[C@H](CO)N2Cc1ccc(F)cc1	i	i	i	i
CC[C@]1(C(=O)OC)[C@H]2C(=O)N(Cc3ccccc3)C(=O)[C@H]2[C@H]2CN=C(SCc3ccc(C(=O)OC)cc3)N21	nt	-26	i	i
Cc1cc(NC(=O)c2c(-c3ccccc3Cl)noc2C)no1	nt	i	i	i
C[C@H](O)C#Cc1cnc2c(c1)C(=O)N([C@H](C)CO)C[C@@H](C)[C@H](CN(C)C(=O)c1ccccc1)O2	i	i	i	i
C[C@@H]1CN([C@@H](C)CO)C(=O)c2cc(NC(=O)C3CC3)ccc2O[C@@H]1CN(C)Cc1ccc(Cl)c(Cl)c1	i	i	i	56.5!
N#Cc1ccc(-c2nc3ccc(Br)cn3c2Cc2ccsc2)cc1	i	i	i	i
COc1ccc(Cl)cc1NC(=S)NNC(=O)c1cccs1	i	-32.3	i	i
COc1cc(C2C(C#N)=C(N)Oc3cc(N(C)C)ccc32)cc2c1OCO2 (stereo not given)	nt	nt	i	nt
O=C(O)C[C@@H]1CC[C@H](NC(=O)Nc2cc(F)ccc2F)[C@H](CO)O1	i	i	i	i
CC(=O)C1=C(c2ccccc2)OC(N)=C(C#N)C1c1ccccc1F (stereo not given)	i	-47	i	i
